From ChEMBL document CHEMBL5131497, “Design, Synthesis, and Characterization of TNP-2198, a Dual-Targeted Rifamycin-Nitroimidazole Conjugate with Potent Activity against Microaerophilic and Anaerobic Bacterial Pathogens” (J Med Chem, 2022)
≈ marks a conversion by molar mass, not a printed value.

Assays:
Helicobacter pylori [1] = experiment: Antibacterial activity against Helicobacter pylori infected in C57/BL6 mouse assessed as bacterial load in stomach at 10 mg/kg administered twice daily via oral gavage starting from 7 days post inoculation and administered for 7 days (reference value: 5.25 log10CFU); assay type: functional; conditions: time 7 day
Gardnerella vaginalis [2] = experiment: Antibacterial activity against Gardnerella vaginalis clinical isolate USA; assay type: functional
Gardnerella vaginalis [3] = experiment: Antibacterial activity against Gardnerella vaginalis clinical isolate China; assay type: functional
Actinomyces naeslundii = experiment: Antibacterial activity against Actinomyces naeslundii ATCC 1210; assay type: functional
Clostridioides difficile [4] = experiment: Antibacterial activity against Clostridioides difficile clinical isolate USA; assay type: functional
Clostridioides difficile [5] = experiment: Antibacterial activity against Clostridioides difficile clinical isolate China; assay type: functional
Helicobacter pylori [6] = experiment: Antibacterial activity against Helicobacter pylori clinical isolate USA; assay type: functional
Helicobacter pylori [7] = experiment: Antibacterial activity against Helicobacter pylori clinical isolate China; assay type: functional
Staphylococcus aureus = experiment: Antibacterial activity against Staphylococcus aureus ATCC 29213; assay type: functional
Helicobacter pylori [8] = experiment: Antibacterial activity against rifampicin resistant Helicobacter pylori harboring rpoBL525I/D530N mutant; assay type: functional
Clostridioides difficile [9] = experiment: Antibacterial activity against rifampicin-resistant Clostridioides difficile harboring rpoBQ489K mutant; assay type: functional
Helicobacter pylori [10] = experiment: Antibacterial activity against Helicobacter pylori ATCC 700392 at 1:1 compound to rifampicin molar ratio measured after 5 days in presence of rifampicin by agar dilution method; assay type: functional; conditions: ATCC 700392, 120 h, time 5 day
Procedure, shortened: (§1)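 Agar dilution per CLSI: two-fold serial dilutions from 100× stocks in Mueller–Hinton agar with aged (≥2 weeks) sheep blood (5% v/v). Strains were wild-type ATCC 700392 (CB1531) and derived mutants carrying defined resistance determinants. MIC was read after 5 days at 35 °C under microaerobic conditions from a campylobacter gas-generating system. Routine culture was on TSA with 5% sheep blood.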

Helicobacter pylori [11] = experiment: Antibacterial activity against Helicobacter pylori ATCC 700392 at 1:1 compound to rifabutin molar ratio measured after 5 days in presence of rifabutin by agar dilution method; assay type: functional; conditions: ATCC 700392, 120 h, time 5 day
Procedure, shortened: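 Agar dilution per CLSI. Wild-type H. pylori ATCC 700392 (CB1531). Drugs prepared from 100× stocks as 2-fold dilutions in Mueller–Hinton agar with aged (≥2 weeks) sheep blood (5% v/v). Combinations were at 1:1 molar ratio. MIC read after 5 days at 35 °C under microaerobic atmosphere from a campylobacter gas-generating system.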

Helicobacter pylori [12] = experiment: Antibacterial activity against metronidazole-resistant Helicobacter pylori CB1573 harboring rdxAR16S mutant measured after 5 days by agar dilution method; assay type: functional; conditions: CB1573, 120 h, time 5 day
Procedure, shortened: (§2)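 Agar dilution per CLSI. Wild-type ATCC 700392 (CB1531) and its derivatives carry defined resistance determinants. Drugs, alone or in 1:1 molar mixtures, were diluted 2-fold from 100× stocks into Mueller–Hinton agar with aged (≥2 weeks) sheep blood (5% v/v). MIC read after 5 days at 35 °C under microaerobic conditions from a campylobacter gas-generating system.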

Helicobacter pylori [13] = experiment: Antibacterial activity against metronidazole-resistant Helicobacter pylori CB1573 harboring rdxAR16S mutant at 1:1 compound to rifabutin molar ratio measured after 5 days in presence of rifabutin by agar dilution method; assay type: functional; conditions: CB1573, 120 h, time 5 day; procedure, shortened: as §2
Helicobacter pylori [14] = experiment: Antibacterial activity against rifampicin-resistant Helicobacter pylori CB1902 harboring rpoBV149F mutant at 1:1 compound to rifampicin molar ratio measured after 5 days in presence of rifampicin by agar dilution method; assay type: functional; conditions: CB1902, 120 h, time 5 day; procedure, shortened: as §2
Helicobacter pylori [15] = experiment: Antibacterial activity against rifampicin-resistant Helicobacter pylori CB1903 harboring rpoBD530V mutant at 1:1 compound to rifabutin molar ratio measured after 5 days in presence of rifabutin by agar dilution method; assay type: functional; conditions: CB1903, 120 h, time 5 day; procedure, shortened: as §1
Helicobacter pylori [16] = experiment: Antibacterial activity against rifampicin-resistant Helicobacter pylori CB1614 harboring rpoBL525I/D530N at 1:1 compound to rifampicin molar ratio measured after 5 days in presence of rifampicin by agar dilution method; assay type: functional; conditions: CB1614, 120 h, time 5 day; procedure, shortened: as §2
Helicobacter pylori [17] = experiment: Antibacterial activity against metronidazole/rifampicin-resistant Helicobacter pylori CB1771 harboring rpoBL525I/D530N/rdxAE75stop mutant measured after 5 days by agar dilution method; assay type: functional; conditions: CB1771, 120 h, time 5 day; procedure, shortened: as §2
Helicobacter pylori [18] = experiment: Antibacterial activity against metronidazole/rifampicin-resistant Helicobacter pylori CB1771 harboring rpoBL525I/D530N/rdxAE75stop mutant at 1:1 compound to rifampicin molar ratio measured after 5 days in presence of rifampicin by agar dilution method; assay type: functional; conditions: CB1771, 120 h, time 5 day
Procedure, shortened: (§3)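 Agar dilution MIC per CLSI. Resistant derivatives of wild-type ATCC 700392 carrying defined rpoB/rdxA mutations. Test agent combined 1:1 molar with the partner drug. Agents prepared from 100× stocks and serially 2-fold diluted into Mueller–Hinton agar containing 5% v/v aged (≥2 weeks) sheep blood. Plates incubated 5 days at 35 °C under a microaerobic atmosphere from a gas-generating system.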

Helicobacter pylori [19] = experiment: Antibacterial activity against metronidazole/rifampicin-resistant Helicobacter pylori CB1893 harboring rpoBL525I/D530N/rdxAR16S mutant measured after 5 days by agar dilution method; assay type: functional; conditions: CB1893, 120 h, time 5 day; procedure, shortened: as §2
Helicobacter pylori [20] = experiment: Antibacterial activity against metronidazole/rifampicin-resistant Helicobacter pylori CB1893 harboring rpoBL525I/D530N/rdxAR16S mutant at 1:1 compound to rifampicin molar ratio measured after 5 days in presence of rifampicin by agar dilution method; assay type: functional; conditions: CB1893, 120 h, time 5 day; procedure, shortened: as §3
Clostridioides difficile [21] = experiment: Antibacterial activity against Clostridioides difficile CB1921 ATCC BAA1382 at 1:1 compound to rifampicin molar ratio measured after 3 days in presence of rifampicin; assay type: functional; conditions: CB1921 ATCC BAA1382, 72 h, time 3 day
Clostridioides difficile [22] = experiment: Antibacterial activity against rifampicin-resistant Clostridioides difficile CB1934 harboring rpoBQ489K mutant at 1:1 compound to rifampicin molar ratio measured after 3 days in presence of rifampicin; assay type: functional; conditions: CB1934, 72 h, time 3 day
Fannyhessea vaginae = experiment: Antibacterial activity against Atopobium vaginae BAA-55; assay type: functional
Clostridioides difficile [23] = experiment: Antibacterial activity against fluoroquinolone-resistant Clostridioides difficile CB1939 at 1:1 compound to rifampicin molar ratio measured after 3 days in presence of rifampicin; assay type: functional; conditions: CB1939, 72 h, time 3 day
Clostridioides difficile [24] = experiment: Antibacterial activity against fluoroquinolone-resistant Clostridioides difficile CB1941 harboring gyrAD71Y/T82A mutant at 1:1 compound to rifampicin molar ratio measured after 3 days in presence of rifampicin; assay type: functional; conditions: CB1941, 72 h, time 3 day
Clostridioides difficile [25] = experiment: Antibacterial activity against rifampicin/fluoroquinolone-resistant Clostridioides difficile CB1940 harboring rpoBQ489K/gyrAA118S mutant at 1:1 compound to rifampicin molar ratio measured after 3 days in presence of rifampicin; assay type: functional; conditions: CB1940, 72 h, time 3 day
Clostridioides difficile [26] = experiment: Antibacterial activity against rifampicin/fluoroquinolone-resistant Clostridioides difficile CB1942 harboring rpoBQ489K/gyrAD71Y/T82A mutant at 1:1 compound to rifampicin molar ratio measured after 3 days in presence of rifampicin; assay type: functional; conditions: CB1942, 72 h, time 3 day
Bacteroides fragilis = experiment: Antibacterial activity against metronidazole-resistant Bacteroides fragilis MMX 3387; assay type: functional
Campylobacter gracilis = experiment: Antibacterial activity against Bacteroides gracilis ATCC 33236 MMX 1270; assay type: functional
Bacteroides uniformis = experiment: Antibacterial activity against Bacteroides uniformis MMX 1277; assay type: functional
Phocaeicola vulgatus = experiment: Antibacterial activity against metronidazole-resistant Bacteroides vulgatus 3490; assay type: functional
Clostridium sporogenes = experiment: Antibacterial activity against Clostridium sporogenes ATCC 19404; assay type: functional
Fusobacterium nucleatum = experiment: Antibacterial activity against Fusobacterium nucleatum ATCC 10953; assay type: functional
Gardnerella vaginalis [27] = experiment: Antibacterial activity against Gardnerella vaginalis ATCC 14018; assay type: functional
Gardnerella vaginalis [28] = experiment: Antibacterial activity against Gardnerella vaginalis ATCC 49145; assay type: functional
Peptostreptococcus sp. = experiment: Antibacterial activity against Peptostreptococcus magnus ATCC 14956; assay type: functional
[29] = test system: Porphyromonas asaccharolytica; experiment: Antibacterial activity against metronidazole-resistant Prevotella asaccharolytica MMX 3552; assay type: functional
Veillonella parvula = experiment: Antibacterial activity against Veillonella parvula ATCC 17745 MMX 1272; assay type: functional
Syrian golden hamster = experiment: Antibacterial activity against Clostridioides difficile UNT-103-1 infected in Syrian hamster assessed as mortality at 100 mg/kg, po administered once a daily for 5 days after 18 hrs post 10 mg/kg clindamycin treatment and measured upto 21 days; assay type: functional, Mesocricetus auratus; conditions: time <= 21 day
Procedure, shortened: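 Male Golden Syrian hamsters (80-90 g), housed singly, were gavaged with C. difficile UNT103-1 grown in sporulation medium broth and diluted to OD600 1 in prereduced broth. […] From 18 h later, drug or vehicle was given by oral gavage once daily for 5 days. Survival was recorded through day 21.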

CC[C@H]1OC(=O)[C@H](C)[C@@H](O[C@H]2C[C@@](C)(OC)[C@@H](O)[C@H](C)O2)[C@H](C)[C@@H](O[C@@H]2O[C@H](C)C[C@H](N(C)C)[C@H]2O)[C@](C)(OC)C[C@@H](C)C(=O)[C@H](C)[C@@H](O)[C@]1(C)O [CLARITHROMYCIN]
Activity (Helicobacter pylori [1]): 2.85 log10CFU

Cc1ncc([N+](=O)[O-])n1CCO [METRONIDAZOLE]
MIC (Gardnerella vaginalis [2]): ≥ 2 µg/mL | MIC90 (Gardnerella vaginalis [2]): 64 µg/mL (≈ 374 µM) | MIC (Gardnerella vaginalis [3]): ≥ 16 µg/mL | MIC90 (Gardnerella vaginalis [3]): ≥ 32 µg/mL | MIC (Actinomyces naeslundii): 256 µg/mL (≈ 1500 µM) | MIC (Clostridioides difficile [4]): 0.12 µg/mL (≈ 0.701 µM) | MIC (Clostridioides difficile [5]): ≤ 0.06 µg/mL | MIC90 (Clostridioides difficile [5]): 0.125 µg/mL (≈ 0.73 µM) | MIC90 (Helicobacter pylori [6]): 128 µg/mL (≈ 748 µM) | MIC (Helicobacter pylori [7]): ≥ 0.25 µg/mL | MIC90 (Helicobacter pylori [7]): ≥ 16 µg/mL | MIC (Staphylococcus aureus): > 32 µg/mL | MIC (Helicobacter pylori [8]): > 32 µg/mL | MIC (Clostridioides difficile [9]): > 8 µg/mL | MIC (Helicobacter pylori [10]): 0.5 µg/mL | MIC (Helicobacter pylori [11]): ≤ 0.002 µg/mL | MIC (Helicobacter pylori [12]): 32 µg/mL (≈ 187 µM) | MIC (Helicobacter pylori [13]): ≤ 0.002 µg/mL | MIC (Helicobacter pylori [14]): 8 µg/mL | MIC (Helicobacter pylori [15]): 1 µg/mL | MIC (Helicobacter pylori [16]): 8 µg/mL | MIC (Helicobacter pylori [17]): 32 µg/mL (≈ 187 µM) | MIC (Helicobacter pylori [18]): > 32 µg/mL | MIC (Helicobacter pylori [19]): 32 µg/mL (≈ 187 µM) | MIC (Helicobacter pylori [20]): > 32 µg/mL | MIC (Clostridioides difficile [21]): ≤ 0.03 µg/mL | MIC (Clostridioides difficile [22]): 2 µg/mL | MIC (Fannyhessea vaginae): 128 µg/mL (≈ 748 µM) | MIC (Clostridioides difficile [23]): ≤ 0.03 µg/mL | MIC (Clostridioides difficile [24]): ≤ 0.03 µg/mL | MIC (Clostridioides difficile [25]): 2 µg/mL | MIC (Clostridioides difficile [26]): 2 µg/mL | MIC (Bacteroides fragilis): > 256 µg/mL | MIC (Campylobacter gracilis): > 256 µg/mL | MIC (Bacteroides uniformis): > 256 µg/mL | MIC (Phocaeicola vulgatus): 128 µg/mL (≈ 748 µM) | MIC (Clostridium sporogenes): 0.06 µg/mL (≈ 0.351 µM) | MIC (Fusobacterium nucleatum): 0.06 µg/mL (≈ 0.351 µM) | MIC (Gardnerella vaginalis [27]): 4 µg/mL (≈ 23.4 µM) | MIC (Gardnerella vaginalis [28]): 4 µg/mL (≈ 23.4 µM) | MIC (Peptostreptococcus sp.): 1 µg/mL (≈ 5.84 µM) | MIC [29]: 1 µg/mL (≈ 5.84 µM) | MIC (Veillonella parvula): 2 µg/mL (≈ 11.7 µM) | Activity (Syrian golden hamster): 100%
